Laboratory results from ChEMBL document CHEMBL3085690, “Naturally occurring antimicrobial peptide OH-CATH30 selectively regulates the innate immune response to protect against sepsis” (J Med Chem, 2013).
Calls of active or inactive are those of the source. The rule behind the calls is not given here. Peptide text beside a SMILES is read from it.

Key:
[1] = Induction of IL-10 mRNA up-regulation in mouse BMDM at 20 ug/ml after 3 hrs by qRT-PCR analysis relative to control; type: functional
Method in brief: (§1)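 Murine BMDMs stimulated with peptide, then target mRNA quantified by qRT-PCR. Expression normalized to GAPDH, with untreated cells set to 1.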

BMDM [2] = assay: Induction of CXCL1 mRNA up-regulation in mouse BMDM at 20 ug/ml after 3 hrs by qRT-PCR analysis; type: functional; method in brief: as §1
BMDM [3] = assay: Induction of CCL7 mRNA up-regulation in mouse BMDM at 20 ug/ml after 3 hrs by qRT-PCR analysis; type: functional; method in brief: as §1
BMDM [4] = assay: Induction of CCL4 mRNA up-regulation in mouse BMDM at 20 ug/ml after 3 hrs by qRT-PCR analysis; type: functional; method in brief: as §1
Mus musculus [5] = assay: Stimulation of innate immune response in Kunming mouse assessed as protection against CLP-induced mortality by measuring survival rate at 10 mg/kg, ip administered 2 hrs before bacterial infection measured up to 7 days; type: functional; details: route intraperitoneal
Mus musculus [6] = assay: Stimulation of innate immune response in Kunming mouse assessed as protection against drug-resistant Staphylococcus aureus-induced mortality by measuring survival rate at 10 mg/kg, ip administered 5 hrs before bacterial infection measured up to 7 days; type: functional; details: route intraperitoneal
Method in brief: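 Female Kunming mice (18−22 g) were dosed ip in sterile saline at 10 mg/kg, 5 h before ip challenge with clinical drug-resistant isolates: E. coli (n = 12), P. aeruginosa (n = 10) or S. aureus (n = 15). Survival was recorded for up to 7 days, with checks every 6 h and euthanasia by CO2 at the humane end point.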

Mus musculus [7] = assay: Stimulation of innate immune response in Kunming mouse assessed as protection against Pseudomonas aeruginosa ATCC 27853-induced mortality by measuring survival rate at 10 mg/kg, ip administered 5 hrs before bacterial infection measured up to 7 days; type: functional; details: route intraperitoneal
Method in brief: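 Female Kunming mice (18−22 g) received a single ip dose in sterile saline 5 h before ip challenge with P. aeruginosa 27853 (8 × 10^7 CFU/mouse; n = 8) or S. aureus 25923 (2 × 10^8 CFU/mouse; n = 10). Mice were checked every 6 h for up to 7 days, with a humane end point. Curves were compared by log-rank test.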

[8] = molecular target: Mitogen-activated protein kinase 1 and 3 (ERK2 and ERK1) (Mus musculus) (UniProt P63085+Q63844); assay: Activation of ERK1/2 in mouse BMDM assessed as phosphorylation at 10 ug/ml after 15 to 30 mins by Western blotting; type: protein assay
Chain of Mitogen-activated protein kinase 1 and 3 (ERK2 and ERK1) (Mus musculus) (P63085 whole entry, looked up): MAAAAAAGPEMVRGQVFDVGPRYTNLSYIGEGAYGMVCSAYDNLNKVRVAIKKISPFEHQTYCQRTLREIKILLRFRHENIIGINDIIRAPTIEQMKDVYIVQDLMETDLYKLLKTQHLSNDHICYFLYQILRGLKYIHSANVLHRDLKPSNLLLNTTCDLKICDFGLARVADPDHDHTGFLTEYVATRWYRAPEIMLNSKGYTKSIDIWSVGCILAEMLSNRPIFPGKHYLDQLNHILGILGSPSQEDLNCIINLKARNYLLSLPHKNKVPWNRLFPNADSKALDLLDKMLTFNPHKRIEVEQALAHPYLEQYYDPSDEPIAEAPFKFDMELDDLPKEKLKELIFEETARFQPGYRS
Chain of Mitogen-activated protein kinase 1 and 3 (ERK2 and ERK1) (Mus musculus) (Q63844 whole entry, looked up): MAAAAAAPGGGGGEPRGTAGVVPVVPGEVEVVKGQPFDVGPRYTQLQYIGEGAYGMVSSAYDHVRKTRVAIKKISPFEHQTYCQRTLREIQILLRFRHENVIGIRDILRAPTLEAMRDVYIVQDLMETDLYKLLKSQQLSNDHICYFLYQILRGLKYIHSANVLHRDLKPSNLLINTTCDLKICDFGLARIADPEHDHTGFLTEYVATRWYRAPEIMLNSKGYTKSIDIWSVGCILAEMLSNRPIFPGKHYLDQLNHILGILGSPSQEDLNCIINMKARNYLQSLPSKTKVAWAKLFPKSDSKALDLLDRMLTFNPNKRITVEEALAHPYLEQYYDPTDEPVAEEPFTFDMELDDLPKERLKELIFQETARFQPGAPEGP
Method in brief: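 BMDMs (bone marrow cells grown in RPMI 1640 with 10% FCS and 20% L929-conditioned medium) stimulated, then lysates run on 10% SDS-PAGE and transferred to PVDF. Membranes blocked with 5% BSA and probed with phospho-ERK1/2 and total ERK1/2 antibodies, or with anti-IκBα. HRP anti-rabbit secondary, chemiluminescent detection.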

BMDM [9] = assay: Increase of CXCL2 production in mouse BMDM after 6 hrs by ELISA in presence of pertussis toxin; type: functional
Method in brief: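 BMDMs (bone marrow cells in RPMI 1640 with 10% FCS and 20% L929-conditioned medium) were preincubated 30 min with pertussis toxin (100 ng/mL), then stimulated with peptide for 6 h. CXCL2 in the supernatant was measured by ELISA. Mean ± SEM from three independent experiments, unpaired t test.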

RAW264.7 [10] = assay: Downregulation of TLR4/MD2 complex in plasma membrane in mouse RAW264.7 cells relative to LPS; type: functional
Method in brief: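 RAW 264.7 cells in DMEM with 10% FCS, exposed 30 min to peptide (20 μg/mL) or LPS (1 μg/mL). Washed in ice-cold PBS, stained with PE anti-mouse TLR4/MD2 (2 μg/mL) for 30 min on ice. Surface complex measured by flow cytometry.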

BMDM [11] = assay: Increase of CXCL2 production in mouse BMDM after 6 hrs by ELISA in presence of TLR4/MD2 Ab; type: functional
RAW264.7 [12] = assay: Inhibition of PGN-induced TNFalpha production in mouse RAW264.7 cells 2 to 50 ug/ml after 6 hrs by ELISA; type: functional, cell-based
Mus musculus [13] = assay: Stimulation of innate immune response in clodronate liposomes treated Kunming mouse monocytes depletion model assessed as recruitment of neutrophils at 10 mg/kg, ip; type: functional, organism-based; parameters: dose 10 mg/kg
Mus musculus [14] = assay: Stimulation of innate immune response in clodronate liposomes treated Kunming mouse monocytes depletion model assessed as increase of CXCL2 production in peritoneal lavage at 10 mg/kg, ip; type: functional, organism-based; parameters: dose 10 mg/kg
Mus musculus [15] = assay: Stimulation of innate immune response in neutropenic Kunming mouse infected with Pseudomonas aeruginosa ATCC 27853 assessed as reduction of bacterial burden in peritoneal lavage at 10 mg/kg, ip relative to control; type: functional; parameters: scale not given: the % may be the effect or the level left; details: route intraperitoneal
Method in brief: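 Mice were made neutropenic with cyclophosphamide ip, 150 mg/kg on day 0 and 100 mg/kg on day 3. Peptide was given ip at 10 mg/kg 5 h before ip bacterial infection on day 5 (n = 10). Viable bacteria in the peritoneal cavity were counted 8 h after inoculation, and groups were compared by unpaired t test.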

Mus musculus [16] = assay: Stimulation of innate immune response in neutropenic Kunming mouse infected with Pseudomonas aeruginosa ATCC 27853 assessed as increase of number of neutrophils and inflammatory monocytes in peritoneal lavage at 10 mg/kg, ip up to 24 hrs; type: functional, organism-based; parameters: dose 10 mg/kg
Method in brief: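 Mice were made neutropenic with ip cyclophosphamide, 150 mg/kg on day 0 and 100 mg/kg on day 3. They were then injected ip with peptide at 10 mg/kg. Peritoneal cells were collected up to 24 h afterwards and typed by flow cytometry after GR1/F4/80 staining.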

Mus musculus [17] = assay: Stimulation of innate immune response in Kunming mouse assessed as increase of leukocytes in peritoneal lavage at 10 mg/kg, ip after 5 hrs; type: functional, organism-based; parameters: dose 10 mg/kg
Method in brief: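 Female Kunming mice were given peptide ip at 10 mg/kg. At 5 h, peritoneal cells were recovered by lavage with 2 mL PBS and counted. Cells were stained with anti-F4/80-PE and GR1-FITC for 30 min at room temperature and typed by flow cytometry: neutrophils GR1+/F4/80−, resident monocytes/macrophages GR1−/F4/80+, inflammatory monocytes GR1+/F4/80+. Data are mean ± SD from three mice, unpaired t test.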

Mus musculus [18] = assay: Stimulation of innate immune response in Kunming mouse assessed as increase of IL-6 level in peritoneal lavage at 10 mg/kg, ip after 5 hrs; type: functional, organism-based; parameters: dose 10 mg/kg
Method in brief: (§2)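 Female Kunming mice (18−22 g) received a single ip injection of peptide at 10 mg/kg in sterile saline. Peritoneal lavage was collected in 2 mL of cold sterile saline 5 h later, and cytokines and chemokines were measured by ELISA. Data are mean ± SD from four mice, compared by unpaired t test.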

Mus musculus [19] = assay: Stimulation of innate immune response in Kunming mouse assessed as increase of IL-10 level in peritoneal lavage at 10 mg/kg, ip after 5 hrs; type: functional, organism-based; parameters: dose 10 mg/kg; method in brief: as §2
BMDM [20] = assay: Increase of TNFalpha protein level in mouse BMDM at 20 ug/ml after 18 hrs by ELISA; type: functional
Method in brief: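 Bone marrow-derived macrophages (RPMI 1640, 10% FCS, 20% L929-conditioned medium) stimulated with peptide for 18 h. Cytokines and chemokines in culture supernatant quantified by sandwich ELISA. Mean ± SD from three independent experiments, unpaired t test.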

SMILES: CC[C@H](C)[C@H](NC(=O)[C@@H](NC(=O)[C@H](CCCNC(=N)N)NC(=O)[C@@H]1CCCN1C(=O)[C@H](CCCCN)NC(=O)[C@H](CCCCN)NC(=O)[C@H](Cc1ccccc1)NC(=O)[C@H](Cc1ccccc1)NC(=O)[C@H](CCCCN)NC(=O)[C@H](CCCCN)NC(=O)[C@H](C)NC(=O)[C@H](CCCNC(=N)N)NC(=O)[C@H](CCCCN)NC(=O)[C@H](CCCCN)NC(=O)[C@@H](NC(=O)[C@H](CO)NC(=O)[C@H](CC(N)=O)NC(=O)[C@H](CCCCN)NC(=O)[C@H](CC(C)C)NC(=O)[C@H](CCCCN)NC(=O)[C@H](CCCCN)NC(=O)[C@H](Cc1ccccc1)NC(=O)[C@H](Cc1ccccc1)NC(=O)[C@@H](N)CCCCN)C(C)C)C(C)C)C(=O)NCC(=O)N[C@H](C(=O)N[C@@H](CO)C(=O)N[C@H](C(=O)N1CCC[C@H]1C(=O)N[C@@H](Cc1ccccc1)C(=O)O)[C@@H](C)CC)C(C)C (H-KFFKKLKNSVKKRAKKFFKKPRVIGVSIPF-OH)
- fold change (FC) [1]: 5
- Activity (BMDM [2]): Active
- Activity (BMDM [3]): Active
- Activity (BMDM [4]): Active
- survival at 10 mg/kg (Mus musculus [5]): 40%
- survival at 10 mg/kg (Mus musculus [6]): 63%
- survival at 10 mg/kg (Mus musculus [7]): > 85%
- Activity [8]: Active
- Activity (BMDM [9]): inactive
- Activity (RAW264.7 [10]): 20%
- Activity (BMDM [11]): inactive
- inhibition (RAW264.7 [12]): inactive
- Activity (Mus musculus [13]): inactive
- Activity (Mus musculus [14]): inactive
- Activity (Mus musculus [15]): 40%
- Activity (Mus musculus [16]): inactive
- Activity (Mus musculus [17]): Active
- Activity (Mus musculus [18]): inactive
- Activity (Mus musculus [19]): Active
- Activity (BMDM [20]): inactive
